The values that follow come from ChEMBL document CHEMBL4229550, “An antimycobacterial pleuromutilin analogue effective against dormant bacilli” (Bioorg Med Chem, 2018).

Converted amounts (≈) assume the structure as drawn. The source made the active and inactive calls. No cut-off for these calls is given here.

Series [1] has as its system Mycobacterium tuberculosis. Put plainly: Bactericidal activity against replicating Mycobacterium tuberculosis H37Rv incubated for 15 days under aerobic condition by MABA. It is filed as functional. The note with it: 360 h. The essentials: (§1)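 Mtb H37Rv grown in 7H9/OADC at 37 °C with shaking to OD600 0.5. The 0.5-OD culture is exposed aerobically to serial dilutions for 15 days at 37 °C. Resazurin (0.02% stock) is then added for 4 h at 37 °C with shaking.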
A general note: Resazurin is reduced to fluorescent resorufin, in cell work by metabolically active cells.

The subject of series [2] is Mycobacterium tuberculosis. Put plainly: Antibacterial activity against replicating Mycobacterium tuberculosis H37Rv incubated for 15 days under aerobic condition by MABA. The note with it: 360 h, read-out: MIC100. Format: functional. Summed up: as §1
The next series deals with Vero. Put plainly: Cytotoxicity against African green monkey Vero cells assessed as reduction in cell viability after 72 hrs by MTT assay. The following applies: Chlorocebus sabaeus. It is filed as cell-based. The essentials: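 Vero cells were grown in complete EMEM with 10% FBS and exposed for 72 h to 0.78–200 µg/mL. The medium was then swapped for phenol-red-free EMEM and MTT was added. Formazan absorbance was read at 570 nm to give IC50.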
(Tetrazolium assays rely on reduction of a dye to a coloured formazan, in cell work by metabolically active cells.)

Series [3] has as its system Mycobacterium tuberculosis. Put plainly: Bactericidal activity against non-replicating Mycobacterium tuberculosis CDC1551 expressing tdTomato infected in mouse J774A.1 cells at 2 times MIC up to 72 hrs by UV-Visible spectroscopic method. Format: functional, organism-based. The essentials: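 J774A.1 macrophages are seeded at […] cells/well in DMEM and incubated overnight at 37 °C. They are infected with saline-washed Mtb CDC1551-tdTomato (10^6 bacteria, MOI ≈10), and extracellular bacteria are washed off with PBS. Treatment is at 2×MIC, with fluorescence emission read at 581 nm at 24, 48, 72 and 96 h. Survivors are confirmed by serial dilution and plating on 7H11.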

Series [4] can be described thus: Selectivity index, ratio of IC50 for African green monkey Vero cells to MIC100 for replicating Mycobacterium tuberculosis H37Rv by MABA. The note with it: read-out: Selectivity Index. Format: toxicity. Summed up:
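Vero cells are cultured in EMEM with 10% FBS and exposed for 72 h to 0.78–200 µg/mL. Medium is switched to phenol-red-free EMEM, MTT is added, and formazan is read at 570 nm to give IC50. The selectivity index is Vero IC50 divided by the MABA MIC.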

Series [5] concerns Mycobacterium tuberculosis. Description: Antibacterial activity against Mycobacterium tuberculosis Erdman infected in Balb/c mouse assessed as reduction in bacterial load in lungs at 2.5 mg/kg, po for 3 weeks starting from 10 days post infection measured on day 21 post infection. It is filed as functional, Erdman = ATCC 35801. Summed up: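 Female BALB/c mice, 7–8 weeks old, are aerosol-infected with Mtb Erdman. From day 10 they receive oral gavage in water for three weeks, in groups of 5. Lungs and spleens are harvested at day 21 post-infection and plated for CFU. Efficacy is the log10 reduction in lung burden versus untreated (vehicle) controls.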

As usually defined, the MBC is the lowest tested concentration that kills the bacteria rather than only halting them. In general, IC50 refers to the concentration needed to halve the response being measured. Regarding `NNC(=O)c1ccncc1` [ISONIAZID], in series [1], the MBC is 0.57 µg/mL (≈ 4.16 µM). In series [2], the MIC was 0.04 to 0.1 µg/mL (≈ 0.292 to 0.729 µM). The IC50 with Vero is over 200 µg/mL. The result in series [3] was inactive. The selectivity ratio in series [4] was over 2000. Moreover, the “log(activity)” value in series [5] worked out at 4.22.
